The text below walks through data of publication PMC7066653 (ACS Omega, 2020).

Molecules are shown by their SMILES. Values after ≈ are worked out from the molar mass of the structure shown.

For series [1] the following is noted: 9 (b3); cited from earlier work.
A short description of series [2]: Aqueous solubility of ATXP and ATX at 25 °C, by HPLC. The series is classed as physicochemical. The settings on record: for solubility at 1 h: 25 °C, thermodynamic from solid. The essentials:
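Excess solid was added to 1 mL of ultrapure water, 0.9% NaCl (pH 7.4) or PBS (pH 7.4) and held at 25 °C. Samples were taken at 1, 24 and 48 h, filtered (0.22 μm) and quantified by HPLC (C18; 75% methanol/water with 1% TFA; 1 mL/min; 350 nm). Experiments were repeated three times and reported as mean ± SD.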

Series [3] concerns focal cerebral ischemia-reperfusion injury (MCAO). More on the design: species or system Sprague-Dawley rats. The settings on record: rat, in vivo.
Series [4] has the same test system. Kind of series: Neurological deficit. The settings on record: edaravone 6 mg/kg iv, single dose, P = 0.4298. It counts as in vivo, Sprague-Dawley rats.

A word on the solubility: it is how much of the substance goes into solution per volume. Low readings indicate a poorly soluble substance, high ones a readily soluble substance.

As for `COc1ccc(-c2cc(=S)ss2)cc1` [ATT, Anethol trithione], the water solubility in series [1] is 0.38 µg/mL (≈ 1.58 µM).
As to `CC1=NN(c2ccccc2)C(=O)C1` [edaravone], in series [2] (saline (0.9%)), the “solubility in saline, in words” value is reported as “freely soluble”. In addition, the “infarct volume vs vehicle” value in series [3] is given as “significant reductions in infarct volume”. The “neurological deficit score, 24 h vs 0 h after reperfusion” value in series [4] is “did not exhibit increased neurological scores”.
For `Oc1ccc(-c2cc(=S)ss2)cc1` [ATX, 5-(4-hydroxyphenyl)-3H-1,2-dithiole3-thione], the solubility at 1 h in series [2] (0.9% NaCl solution, pH 7.4, saline or isotonic) was less than 0.8 µg/mL; in series [2] (PBS, pH 7.4, aqueous buffer) it was less than 0.8 µg/mL; in series [2] (ultrapure water, water) it was 0.8 ± 0.02 µg/mL (≈ 3.53 µM).
